# According to the M2OR odorant receptor database:
# Target: T1, OR51B5 (Homo sapiens) (UniProt Q9H339)
# T1 sequence (whole entry): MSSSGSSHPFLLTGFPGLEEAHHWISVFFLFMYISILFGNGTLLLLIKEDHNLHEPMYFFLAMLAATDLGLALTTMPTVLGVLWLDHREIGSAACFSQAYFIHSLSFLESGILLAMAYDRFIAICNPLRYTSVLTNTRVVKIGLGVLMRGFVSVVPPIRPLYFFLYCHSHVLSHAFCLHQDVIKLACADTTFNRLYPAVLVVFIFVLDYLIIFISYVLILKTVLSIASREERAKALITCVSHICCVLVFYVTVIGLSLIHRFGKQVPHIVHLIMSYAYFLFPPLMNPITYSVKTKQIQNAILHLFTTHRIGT
# Details: stereoisomer not certain
# How it was run: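 Each receptor–molecule pair is labelled responsive or non-responsive (inactive) according to whether the original authors judged the measured signal statistically different from baseline. The data were taken from the main text and supplementary material of published papers and checked for typos and inconsistencies. Assay methods differed by source, with transient luciferase assays in mammalian cell lines being common.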
# 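Note: active if original authors judged signal statistically different from baseline.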
row,Compound,odorant receptor agonist call
1,CCCCCCCCCC(=O)OCC,inactive
2,CCCCCCCCCCCC(=O)OCC,inactive
3,CCCCCCCCCCCCO,inactive
4,CC(C=O)Cc1ccc(C(C)(C)C)cc1 (centres undefined),inactive
5,C=C(C)C1CC=C(C)CC1 (centres undefined),inactive
6,CC(O)C(=O)[O-].[H+] (centres undefined),inactive
7,CCCCCCCCCCCCCC(=O)OC,inactive
8,CCCCOCC(C)O (centres undefined),inactive
9,CCCCCCCCCCCCCC(=O)OCC,inactive
10,CCCCCCCCCCCCCCCC(=O)OC,inactive
11,CCCCCCCCCCCCCCCC(=O)[O-].[H+],inactive
12,CCCCCCCCO,inactive
13,C=C1CCC2CC1C2(C)C (centres undefined),inactive
14,Cc1ccc(C(C)C)cc1,inactive
15,CCCCCCC(=O)[O-].[H+],inactive
16,COc1ccc2[nH]cc(CCNC(C)=O)c2c1,inactive
17,Cc1cnc(C)cn1,inactive
18,CCCCCCCCCCCC(=O)O,active
19,CCCCCCCCCC(=O)OC,inactive
20,CCC(O)CC,inactive
21,CCCCCCCCCCCCCCCCCC(=O)OC,inactive
22,CCCCCCCCCCCCCC(=O)O,inactive
23,CCCCCCCCCCCCCCCCCC(=O)OCC,inactive
24,CCCCCCCC(=O)OCC,inactive
25,CCCO,inactive
26,CCCCCCCCCCCCCCCCCC(=O)[O-].[H+],inactive
27,CCCCCCCCCCCCCCC(=O)O,inactive
28,CC(=O)O,inactive
29,CCCCCCCCCCCCCCCC(=O)OCC,inactive
